Test results from ChEMBL document CHEMBL4257558, “Synthesis of dihydronaphthalene analogues inspired by combretastatin A-4 and their biological evaluation as anticancer agents” (Medchemcomm, 2018).
The source made the active and inactive calls. No cut-off for these calls is given here.

Tests used:
[1] = Inhibition of bovine brain tubulin polymerization preincubated for 15 mins followed by GTP addition and measured for 20 mins by spectrophotometric method; design: species or system Bos taurus
In short: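 Final mixture: 10 μM (1 mg/mL) bovine brain tubulin, 0.8 M monosodium glutamate pH 6.6, 4% DMSO, 0.4 mM GTP, varied compound concentrations. All components except GTP preincubated 15 min at 30 °C, chilled to 0 °C, GTP added, then jumped to 30 °C.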

[2] = tested on: NCI-H460; test: Growth inhibition of human NCI-H460 cells after 48 hrs by SRB assay; format: functional; conditions: NCI-H460, 48 h
In short: (§1)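 Cells plated at 7000–8000 per well in DMEM with 5% FBS/1% gentamicin, grown 24 h at 37 °C, 5% CO2. Compounds from 10 mg/mL DMSO stock added as serial dilutions; doxorubicin and paclitaxel as positive controls.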

[3] = tested on: SK-OV-3; test: Growth inhibition of human SKOV3 cells after 48 hrs by SRB assay; format: functional; conditions: SK-OV-3, 48 h; in short: as §1
[4] = tested on: DU-145; test: Growth inhibition of human DU145 cells after 48 hrs by SRB assay; format: functional; conditions: DU-145, 48 h; in short: as §1
[5] = tested on: A549; test: Vascular disrupting activity in human A549 cells xenografted in T-cell deficient athymic homozygous nude rat assessed as reduction of blood flow at 15 mg/kg, ip after 2 hrs by color doppler ultrasound imaging method; format: functional, organism-based
In short: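 Nude rat bearing subcutaneous leg A549 tumor (3 × 10^6 cells in serum-free medium with 50% Matrigel; tumor about 0.5 cm3). Under isoflurane, color-Doppler ultrasound performed before and 2 h after 15 mg/kg IP in 500 μl saline; tumor blood perfusion compared with baseline.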

[6] = tested on: MDA-MB-231; test: Vascular disrupting activity in luciferase expressing human MDA-MB-231 cells xenografted in BALB/c SCID mouse at 200 mg/kg, ip at 24 hrs by bioluminescence imaging method relative to control; format: functional
In short: (§2)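 Orthotopic tumors from 1 × 10^6 MDA-MB-231-luc cells in PBS/50% Matrigel injected into left upper mammary fat pad of BALB/c SCID mice. Dynamic BLI over 30 min after luciferin injection at baseline, then 4 and 24 h after IP dosing in saline (200 mg/kg in the mouse shown), with fresh luciferin each time; signal reduction expressed versus baseline.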

[7] = tested on: MDA-MB-231; test: Vascular disrupting activity in luciferase expressing human MDA-MB-231 cells xenografted in BALB/c SCID mouse at 200 mg/kg, ip at 4 hrs by bioluminescence imaging method relative to control; format: functional; in short: as §2
[8] = species: Bos taurus; test: Inhibition of [3H]colchicine binding to calf brain tubulin at 1 uM incubated for 10 mins by scintillation counting method relative to control
In short: (§3)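 Tubulin at 1.0 μM with 5.0 μM [3H]colchicine, 5% (v/v) DMSO and test compound at 1.0 or 5.0 μM. Binding-stabilizing buffer: 1.0 M monosodium glutamate (pH 6.6), 0.5 mg mL–1 BSA, 0.1 M glucose-1-phosphate, 1.0 mM MgCl2, 1.0 mM GTP. Incubated 10 min at 37 °C, stopped with ice-cold water, trapped on DEAE-cellulose filters and scintillation-counted. Counts corrected for filter binding without tubulin; percent inhibition versus no-inhibitor samples.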

[9] = species: Bos taurus; test: Inhibition of [3H]colchicine binding to calf brain tubulin at 5 uM incubated for 10 mins by scintillation counting method relative to control; in short: as §3

IC50 [1] [nM] | GI50 [2] [nM] | GI50 [3] [nM] | GI50 [4] [nM] | inhibition [8] [%] | inhibition [9] [%] | Compound | Activity [5] | Activity [6] [%] | Activity [7] [%]
> 20000 | 3.73 | 1.9 | 3.27 | – | – | COc1cc(C2=CCCc3c2ccc(OC)c3OP(=O)(O)O)cc(OC)c1OC | Active | – | –
> 20000 | 52.4 | 12.9 | 12.6 | – | – | COc1cc(C(=O)C2=CCCc3c2ccc(OC)c3OP(=O)([O-])[O-])cc(OC)c1OC.[Na+].[Na+] | – | 81 | 99
1200 | 21.6 | 6.22 | 7.3 | 81 | 98 | COc1ccc2c(c1O)CCC=C2C(=O)c1cc(OC)c(OC)c(OC)c1 | – | – | –
